Assay [1] addresses T1, 5-hydroxytryptamine receptor 3A (Rattus norvegicus, UniProt P35563).
T1 sequence (P35563 whole entry): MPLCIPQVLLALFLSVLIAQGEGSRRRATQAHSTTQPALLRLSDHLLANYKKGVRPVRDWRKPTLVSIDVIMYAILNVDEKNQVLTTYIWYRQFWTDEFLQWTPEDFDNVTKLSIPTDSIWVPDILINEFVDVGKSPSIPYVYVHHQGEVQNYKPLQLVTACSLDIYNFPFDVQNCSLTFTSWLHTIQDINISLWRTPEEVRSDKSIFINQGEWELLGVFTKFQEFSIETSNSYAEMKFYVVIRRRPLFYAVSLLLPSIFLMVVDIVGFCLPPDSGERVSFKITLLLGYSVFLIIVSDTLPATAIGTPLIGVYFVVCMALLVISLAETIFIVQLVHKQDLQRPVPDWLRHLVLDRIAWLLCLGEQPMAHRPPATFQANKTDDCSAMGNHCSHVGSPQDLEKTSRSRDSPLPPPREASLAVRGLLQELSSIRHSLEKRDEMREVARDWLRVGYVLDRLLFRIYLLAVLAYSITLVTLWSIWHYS
Briefly: Displacement of [3H]zacopride from 5HT3 receptor in rat cortex.

Assay [2] deals with T1, 5-hydroxytryptamine receptor 3A. Kind of assay: Displacement of [3H]LY278584 from 5HT3 receptor in rat cortical homogenate.
Assay [3] addresses T2, 5-hydroxytryptamine receptor 1A (Rattus norvegicus, UniProt P19327).
T2 sequence (P19327 whole entry): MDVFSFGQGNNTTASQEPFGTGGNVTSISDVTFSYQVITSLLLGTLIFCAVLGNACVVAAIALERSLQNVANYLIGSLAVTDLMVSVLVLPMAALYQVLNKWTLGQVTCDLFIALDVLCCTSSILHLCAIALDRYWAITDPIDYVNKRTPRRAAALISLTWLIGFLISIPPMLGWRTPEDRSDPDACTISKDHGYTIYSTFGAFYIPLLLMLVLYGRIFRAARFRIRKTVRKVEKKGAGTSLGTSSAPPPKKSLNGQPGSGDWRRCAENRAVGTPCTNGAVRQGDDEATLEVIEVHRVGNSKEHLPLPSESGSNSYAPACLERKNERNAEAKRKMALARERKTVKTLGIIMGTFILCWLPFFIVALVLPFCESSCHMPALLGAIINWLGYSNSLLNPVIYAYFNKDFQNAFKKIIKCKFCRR
Briefly: Displacement of [3H]8-OHDPAT from 5HT1A receptor in rat hippocampus. The format is tissue-based.

In assay [4] the target is 5-hydroxytryptamine receptor 2A (Rattus norvegicus, UniProt P14842). Briefly: Displacement of [3H]ketanserin from 5HT2A receptor in rat cortex.
Assay [5] deals with 5-hydroxytryptamine receptor 4 (Cavia porcellus, UniProt O70528). Kind of assay: Displacement of [3H]GR-113808 from 5HT4 receptor in guinea pig striatum.
Assay [6] addresses T3, 5-hydroxytryptamine receptor 3A (Cavia porcellus) (UniProt O70212).
T3 sequence (whole entry): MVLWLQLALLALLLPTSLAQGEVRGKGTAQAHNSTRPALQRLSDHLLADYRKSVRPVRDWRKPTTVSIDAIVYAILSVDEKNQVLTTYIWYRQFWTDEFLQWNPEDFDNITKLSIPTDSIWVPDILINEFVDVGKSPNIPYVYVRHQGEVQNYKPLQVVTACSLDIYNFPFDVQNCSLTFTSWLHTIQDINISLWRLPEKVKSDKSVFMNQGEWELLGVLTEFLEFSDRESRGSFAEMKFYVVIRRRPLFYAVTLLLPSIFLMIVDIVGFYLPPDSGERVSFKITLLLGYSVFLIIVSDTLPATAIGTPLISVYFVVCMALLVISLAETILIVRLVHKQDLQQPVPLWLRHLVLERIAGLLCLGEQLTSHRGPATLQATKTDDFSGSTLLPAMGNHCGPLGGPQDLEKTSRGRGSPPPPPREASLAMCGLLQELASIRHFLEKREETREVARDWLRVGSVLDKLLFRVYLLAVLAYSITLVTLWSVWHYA
Briefly: Agonist activity at 5HT3 receptor in voltage-stimulated guinea pig left atrium assessed as positive inotropic potency at 100 uM. The following applies: Cardiac atrium. The format is functional, tissue-based. Summed up:
(§1)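 Guinea pig left and right atria were hung in a 15 mL bath of PSS (pH 7.4, 95% O2-5% CO2, 35 °C) with ketanserin 1 µM. The right atrium beat spontaneously; the left was paced at 1 Hz. Cumulative doses (0.1-100 µM; DMSO ≤0.3%) were added after 45-60 min stabilization. Rate or isometric force was recorded. EC50 came from Probit analysis, n≥4. Intrinsic activity was taken relative to 5-HT.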

Assay [7] concerns the target T3, 5-hydroxytryptamine receptor 3A (Cavia porcellus). Kind of assay: Agonist activity at 5HT3 receptor in spontaneously beating guinea pig right atrium assessed as positive chronotropic potency. The format is functional, tissue-based. The following applies: Cardiac atrium. Summed up:
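Isolated guinea pig atria in PSS (Tyrode) with ketanserin 1 µM, 95% O2-5% CO2, pH 7.4, 35 °C. Right atrium beating spontaneously (rate); left atrium paced 1 Hz, 0.6-0.8 ms pulses near 50% threshold (force). Isometric recording after 45-60 min stabilization.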

Assay [8] has the same target. Kind of assay: Intrinsic activity at 5HT3 receptor in spontaneously beating guinea pig right atrium assessed as positive chronotropic potency relative to serotonin. The following applies: Cardiac atrium. In outline: as §1
The target is the same in assay [9]. Kind of assay: Agonist activity at 5HT3 receptor in guinea pig thoracic aorta assessed as positive contractility potency at 100 uM. The format is functional, tissue-based. In outline: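 Guinea pig aortic helicoidal strips in PSS at 35 °C, aerated, under 1 g resting force, washed every 20 min for 1 h. Compounds added cumulatively 0.1-100 µM (DMSO vehicle); isometric contraction recorded.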

The test system of the next assay is Rattus norvegicus. Kind of assay: Antagonist activity at 5HT3 receptor in iv dosed urethane-anesthetized Sprague-Dawley rat assessed as inhibition of 1-phenylbiguanide-induced bradycardia administered 5 mins before 1-phenylbiguanide challenge measured after 5 to 30 mins post-treatment by von Bezold-Jarisch reflex test. The following applies: for ED50: read-out: ID50 (the source's name). The format is functional.

Assay [10] deals with T3, 5-hydroxytryptamine receptor 3A (Cavia porcellus). Kind of assay: Agonist activity at 5HT3 receptor in spontaneously beating guinea pig right atrium assessed as positive chronotropic potency at 100 uM. The format is functional, tissue-based. The following applies: Cardiac atrium. Summed up: as §1
Assay [11] addresses T4, 5-hydroxytryptamine receptor 3A (Cavia porcellus, UniProt O70212).
T4 sequence (O70212 whole entry): T3 sequence (whole entry)
Kind of assay: Antagonist activity at 5HT3 receptor in spontaneously beating guinea pig right atrium assessed as inhibition of serotonin-induced maximum response by noncompetitive binding assay. The format is tissue-based, Cardiac atrium. In outline:
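Spontaneously beating guinea pig right atrium; 5-HT concentration-response curves (0.001-1.0 µM) before and after 30 min antagonist exposure at three concentrations. IC50 is inhibition of 50% of maximal 5-HT response, Probit analysis, n = 4-6.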

The next assay concerns the target D(1A) dopamine receptor (Rattus norvegicus, UniProt P18901). Kind of assay: Displacement of [3H]SCH-23390 from dopamine D1 receptor in rat striatum.
The next assay concerns the target D(2) dopamine receptor (Rattus norvegicus, UniProt P61169). Kind of assay: Displacement of [3H]spiperone from dopamine D2 receptor in rat striatum.
The target of assay [12] is Muscarinic acetylcholine receptor. Briefly: Displacement of [3H]QNB from muscarinic receptor in rat cortex.

Calls of active or inactive are those of the source.

Chain of 5-hydroxytryptamine receptor 4 (O70528 whole entry): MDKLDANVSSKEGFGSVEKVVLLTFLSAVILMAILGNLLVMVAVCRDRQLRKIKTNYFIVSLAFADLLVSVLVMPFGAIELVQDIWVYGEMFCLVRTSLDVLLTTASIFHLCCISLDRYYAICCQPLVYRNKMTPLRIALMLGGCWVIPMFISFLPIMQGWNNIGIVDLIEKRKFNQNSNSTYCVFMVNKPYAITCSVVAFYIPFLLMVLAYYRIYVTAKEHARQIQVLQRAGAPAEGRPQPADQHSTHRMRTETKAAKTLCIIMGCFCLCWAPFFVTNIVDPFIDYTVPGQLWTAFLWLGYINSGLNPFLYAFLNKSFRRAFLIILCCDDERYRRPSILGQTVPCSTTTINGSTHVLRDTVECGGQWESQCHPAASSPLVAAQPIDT
Chain of 5-hydroxytryptamine receptor 2A (P14842 whole entry): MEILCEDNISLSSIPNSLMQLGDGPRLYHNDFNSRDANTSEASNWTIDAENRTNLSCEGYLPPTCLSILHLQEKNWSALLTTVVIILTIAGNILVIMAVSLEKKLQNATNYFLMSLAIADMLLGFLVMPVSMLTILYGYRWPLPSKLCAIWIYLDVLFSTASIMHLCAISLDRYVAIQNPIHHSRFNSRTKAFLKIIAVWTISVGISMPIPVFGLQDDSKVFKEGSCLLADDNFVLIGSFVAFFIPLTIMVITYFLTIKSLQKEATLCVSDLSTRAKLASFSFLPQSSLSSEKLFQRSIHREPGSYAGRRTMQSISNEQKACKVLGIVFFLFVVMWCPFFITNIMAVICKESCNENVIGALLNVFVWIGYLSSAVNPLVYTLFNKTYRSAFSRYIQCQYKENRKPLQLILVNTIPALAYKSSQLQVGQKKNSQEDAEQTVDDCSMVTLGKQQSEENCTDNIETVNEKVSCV
Chain of D(2) dopamine receptor (P61169 whole entry): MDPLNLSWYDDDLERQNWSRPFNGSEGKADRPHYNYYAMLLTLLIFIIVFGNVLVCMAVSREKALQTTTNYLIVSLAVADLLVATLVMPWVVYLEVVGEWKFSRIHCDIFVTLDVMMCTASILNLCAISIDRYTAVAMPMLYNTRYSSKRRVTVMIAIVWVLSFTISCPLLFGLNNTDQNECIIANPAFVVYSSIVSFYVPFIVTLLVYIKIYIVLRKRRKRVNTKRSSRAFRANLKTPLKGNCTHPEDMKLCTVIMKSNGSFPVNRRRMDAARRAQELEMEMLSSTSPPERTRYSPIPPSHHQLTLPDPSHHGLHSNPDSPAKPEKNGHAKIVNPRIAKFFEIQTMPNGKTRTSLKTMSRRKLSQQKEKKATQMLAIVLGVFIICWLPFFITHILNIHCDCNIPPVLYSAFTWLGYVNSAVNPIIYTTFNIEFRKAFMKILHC
Chain of D(1A) dopamine receptor (P18901 whole entry): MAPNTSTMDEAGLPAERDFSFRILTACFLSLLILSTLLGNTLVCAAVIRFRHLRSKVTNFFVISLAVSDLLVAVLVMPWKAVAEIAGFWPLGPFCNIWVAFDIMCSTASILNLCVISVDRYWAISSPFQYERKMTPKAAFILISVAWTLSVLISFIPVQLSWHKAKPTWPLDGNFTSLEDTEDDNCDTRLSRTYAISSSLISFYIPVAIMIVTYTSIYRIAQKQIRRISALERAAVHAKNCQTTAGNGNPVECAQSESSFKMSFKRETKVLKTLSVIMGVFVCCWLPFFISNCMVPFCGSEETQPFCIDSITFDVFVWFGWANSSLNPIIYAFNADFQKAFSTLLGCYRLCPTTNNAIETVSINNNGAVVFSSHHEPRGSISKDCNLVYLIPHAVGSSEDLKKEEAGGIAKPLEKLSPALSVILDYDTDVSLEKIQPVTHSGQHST

With `Fc1ccc2c(c1)nc(N1CCN(Cc3ccccc3)CC1)c1cccn12`, the Ki in [1] is 13 nM. This lies in the double-digit nanomolar range.
With `Cc1cccc2nc(N3CCN(C(C(=O)O)c4ccccc4)CC3)c3cccn3c12` (centres undefined), the inhibition constant Ki in assay [2] turned out to be 44 nM. This lies in the double-digit nanomolar range.
Still for that read-out and setting: then `Fc1ccc2c(c1)nc(N1CCN(Cc3nnn[nH]3)CC1)c1cccn12`, with 65 nM.
On the same count and under the same terms, the same measure for `O=C(O)CN1CCN(c2nc3cc(O)ccc3n3cccc23)CC1`: 2.1 nM.
In assay [1], `CN1CCN(c2nc3cc(O)ccc3n3cccc23)CC1` registered an inhibitory constant (Ki) of 0.7 nM.
As for `CN1CCN(c2nc3cc(F)ccc3n3cccc23)CC1`, the Ki is 0.8 nM in assay [2], 138 nM in assay [3], 124 nM in [4] and more than 10000 nM in assay [5]. For the same molecule, the pD2 result in [6] and in [9] was “inactive” in each case. In addition, the pD2 in [7] is 6.79. The Intrinsic activity in assay [8] is 0.6. The ID50 result with Rattus norvegicus is “Dose-dependent effect”. Moreover, the ED50 in the assay with Rattus norvegicus was determined as 0.6 mg/kg.
As for `Cc1cccc2nc(N3CCN(CC(=O)NO)CC3)c3cccn3c12`, the inhibition constant Ki in [2] stood at 3 nM.
On the same count and under the same terms, the same measure for `NC(CO)C(=O)N1CCN(c2nc3cc(F)ccc3n3cccc23)CC1` (single isomer, unassigned): 237 nM; for `CS(=O)(=O)NC(=O)CN1CCN(c2nc3cc(F)ccc3n3cccc23)CC1`: 246 nM.
On to `c1ccc2nc(N3CCNCC3)ccc2c1` [QUIPAZINE], for which the figures for the Ki in assay [2] and in assay [5] were 0.96 nM and more than 10000 nM, respectively.
On to `Fc1ccc2c(c1)nc(N1CCN(Cc3nnc[nH]3)CC1)c1cccn12`, for which, in assay [2], the inhibition constant (Ki) turned out to be 3.4 nM. In addition, the pD2 entry in assay [6], in [10] and in [9] was “inactive” in each case. In assay [11], the IC50 is 8510 nM.
Regarding `Cc1cccc2nc(N3CCN(C(CO)c4ccccc4)CC3)c3cccn3c12` (centres undefined), the Ki in [2] worked out at 79 nM. This counts as double-digit nanomolar.
In assay [2], `O=c1[nH]nc(CN2CCN(c3nc4cc(F)ccc4n4cccc34)CC2)[nH]1` yielded a Ki of 17 nM.
Take `Cc1cccc2nc(N3CCN(C)CC3)c3cccn3c12`: the inhibitory constant (Ki) was 0.8 nM in assay [1] and more than 10000 nM in [3].
Regarding `O=c1[nH]nc(CN2CCN(c3nc4cc(F)ccc4n4cccc34)CC2)o1`, the Ki in assay [2] turned out to be 127 nM.
Turning to `O=C(O)CN1CCN(c2ccc3ccccc3n2)CC1`, the inhibition constant Ki is 11.2 nM in assay [2]; more than 10000 nM in assay [3]; more than 10000 nM in assay [4]; 5750 nM in [5]; more than 10000 nM at D(1A) dopamine receptor; 919 nM at D(2) dopamine receptor. Further, in assay [12], the Ki is on record as more than 10000 nM.
In [2], `O=C(CN1CCN(c2nc3cc(F)ccc3n3cccc23)CC1)NO` showed an inhibition constant Ki of 2.2 nM. Further, the ED50 with Rattus norvegicus was 0.05 mg/kg.

The record behind these values is ChEMBL document CHEMBL1136924 (J Med Chem, 2009).
